Source: ChEMBL document CHEMBL1255501, “Heteroresistance of Cryptococcus gattii to fluconazole” (2010)

What was measured:
[1] = tested on: Cryptococcus gattii species complex; experiment: Antimicrobial activity against Cryptococcus gattii serotype C isolate H0058-1-2023 assessed as heteroresistant isolates at 2 ug/ml; assay type: functional, Cryptococcus bacillisporus
In short: (§1)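 Population analysis: saline cell suspensions (1 × 103 to 4 × 10^3 CFU/ml) plated on plain YPD agar or YPD agar with various fluconazole concentrations; growth recorded after 72 h at 30°C; percentage of resistant subpopulation at each drug level calculated relative to drug-free plate growth.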

[2] = tested on: Cryptococcus gattii species complex; experiment: Antimicrobial activity against Cryptococcus gattii serotype B isolate NIH281 assessed as concentration required for heteroresistance; assay type: functional, Cryptococcus bacillisporus
In short: (§2)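 Fluconazole spot test: 10-fold serial dilutions of each single-colony-purified strain spotted on YPD agar alone and YPD agar with fluconazole at 4 to 128 μg/ml. The level of heteroresistance to fluconazole (LHF) is the lowest drug concentration at which minor resistant subpopulations emerge within the spot.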

[3] = tested on: Cryptococcus gattii species complex; experiment: Antimicrobial activity against Cryptococcus gattii serotype B isolate NIH409 assessed as concentration required for heteroresistance; assay type: functional, Cryptococcus bacillisporus; in short: as §2
[4] = tested on: Cryptococcus gattii species complex; experiment: Antimicrobial activity against Cryptococcus gattii serotype B isolate NIH286 assessed as heteroresistant isolates at 8 ug/ml; assay type: functional, Cryptococcus bacillisporus
In short: (§3)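 Population analysis: cells suspended in sterile saline at 1 × 10³ to 4 × 10³ CFU/ml and plated on plain YPD agar or YPD agar with various fluconazole concentrations. Plates incubated at 30°C for 72 h. The resistant subpopulation at each concentration is recorded as a percentage of the population.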

[5] = tested on: Cryptococcus gattii species complex; experiment: Antimicrobial activity against Cryptococcus gattii serotype B isolate RB22 assessed as heteroresistant isolates at 2 ug/ml; assay type: functional, Cryptococcus bacillisporus; in short: as §1
[6] = tested on: Cryptococcus gattii species complex; experiment: Antimicrobial activity against Cryptococcus gattii serotype C isolate H0058-1-1941 assessed as heteroresistant isolates at 8 ug/ml; assay type: functional, Cryptococcus bacillisporus; in short: as §1
[7] = tested on: Cryptococcus gattii species complex; experiment: Antimicrobial activity against Cryptococcus gattii serotype B isolate VPB571-058 assessed as concentration required for heteroresistance; assay type: functional, Cryptococcus bacillisporus
[8] = tested on: Cryptococcus gattii species complex; experiment: Antimicrobial activity against Cryptococcus gattii serotype C isolate NIH257 assessed as heteroresistant isolates at 2 ug/ml; assay type: functional, Cryptococcus bacillisporus
In short: (§4)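 Cell suspensions of 1 × 10^3 to 4 × 10^3 CFU/ml were made in sterile saline and plated on plain YPD agar or YPD agar with various fluconazole concentrations. Plates were incubated at 30°C for 72 h, and the percentage of resistant subpopulation emerging was recorded.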

[9] = tested on: Cryptococcus gattii species complex; experiment: Antimicrobial activity against Cryptococcus gattii serotype C isolate NIH139 assessed as concentration required for heteroresistance; assay type: functional, Cryptococcus bacillisporus
[10] = tested on: Cryptococcus gattii species complex; experiment: Antimicrobial activity against Cryptococcus gattii serotype C isolate H0058-1-78 assessed as heteroresistant isolates at 8 ug/ml; assay type: functional, Cryptococcus bacillisporus; in short: as §1
[11] = tested on: Cryptococcus gattii species complex; experiment: Antimicrobial activity against Cryptococcus gattii serotype B isolate NIH767 assessed as concentration required for heteroresistance; assay type: functional, Cryptococcus bacillisporus; in short: as §2
[12] = tested on: Cryptococcus gattii species complex; experiment: Antimicrobial activity against Cryptococcus gattii serotype B isolate NIH771 assessed as heteroresistant isolates at 2 ug/ml; assay type: functional, Cryptococcus bacillisporus; in short: as §3
[13] = tested on: Cryptococcus bacillisporus; experiment: Antimicrobial activity against Cryptococcus gattii serotype C isolate NIH191 assessed as heteroresistant isolates at 4 ug/ml; assay type: functional; in short: as §1
[14] = tested on: Cryptococcus deuterogattii; experiment: Antimicrobial activity against Cryptococcus gattii serotype B isolate NIH444 assessed as heteroresistant isolates at 16 ug/ml; assay type: functional, Cryptococcus bacillisporus; in short: as §3
[15] = tested on: Cryptococcus gattii species complex; experiment: Antimicrobial activity against Cryptococcus gattii serotype C isolate H0058-1-2086 assessed as concentration required for heteroresistance; assay type: functional, Cryptococcus bacillisporus
[16] = tested on: Cryptococcus gattii species complex; experiment: Antimicrobial activity against Cryptococcus gattii serotype B isolate B5788 assessed as heteroresistant isolates at 8 ug/ml; assay type: functional, Cryptococcus bacillisporus; in short: as §3
[17] = tested on: Cryptococcus gattii species complex; experiment: Antimicrobial activity against Cryptococcus gattii serotype C isolate NIH113 assessed as heteroresistant isolates at 16 ug/ml; assay type: functional, Cryptococcus bacillisporus; in short: as §1
[18] = tested on: Cryptococcus gattii species complex; experiment: Antimicrobial activity against Cryptococcus gattii serotype B isolate NIH189 assessed as heteroresistant isolates at 2 ug/ml; assay type: functional, Cryptococcus bacillisporus; in short: as §3
[19] = tested on: Cryptococcus gattii species complex; experiment: Antimicrobial activity against Cryptococcus gattii serotype C isolate NIH298 assessed as heteroresistant isolates at 8 ug/ml; assay type: functional, Cryptococcus bacillisporus; in short: as §4
[20] = tested on: Cryptococcus gattii species complex; experiment: Antimicrobial activity against Cryptococcus gattii serotype B isolate NIH771 assessed as heteroresistant isolates at 4 ug/ml; assay type: functional, Cryptococcus bacillisporus; in short: as §1
[21] = tested on: Cryptococcus gattii species complex; experiment: Antimicrobial activity against Cryptococcus gattii serotype C isolate NIH403 assessed as concentration required for heteroresistance; assay type: functional, Cryptococcus bacillisporus
In short: (§5)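 […] on YPD agar at 4 to 128 μg/ml. The lowest drug concentration at which minor resistant subpopulations emerged within the patch was scored as the strain's level of heteroresistance.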

[22] = tested on: Cryptococcus gattii species complex; experiment: Antimicrobial activity against Cryptococcus gattii serotype C isolate NIH917 assessed as concentration required for heteroresistance; assay type: functional, Cryptococcus bacillisporus; in short: as §5
[23] = tested on: Cryptococcus gattii species complex; experiment: Antimicrobial activity against Cryptococcus gattii serotype B isolate NIH189 assessed as heteroresistant isolates at 8 ug/ml; assay type: functional, Cryptococcus bacillisporus; in short: as §3
[24] = tested on: Cryptococcus gattii species complex; experiment: Antimicrobial activity against Cryptococcus gattii serotype B isolate B5765 assessed as concentration required for heteroresistance; assay type: functional, Cryptococcus bacillisporus; in short: as §2
[25] = tested on: Cryptococcus gattii species complex; experiment: Antimicrobial activity against Cryptococcus gattii serotype B isolate RB14 assessed as heteroresistant isolates at 8 ug/ml; assay type: functional, Cryptococcus bacillisporus; in short: as §1
[26] = tested on: Cryptococcus gattii species complex; experiment: Antimicrobial activity against Cryptococcus gattii serotype B isolate NIH535 assessed as heteroresistant isolates at 2 ug/ml; assay type: functional, Cryptococcus bacillisporus; in short: as §3
[27] = tested on: Cryptococcus gattii species complex; experiment: Antimicrobial activity against Cryptococcus gattii serotype B isolate NIH286 assessed as heteroresistant isolates at 4 ug/ml; assay type: functional, Cryptococcus bacillisporus; in short: as §3
[28] = tested on: Cryptococcus gattii species complex; experiment: Antimicrobial activity against Cryptococcus gattii serotype C isolate NIH178 assessed as concentration required for heteroresistance; assay type: functional, Cryptococcus bacillisporus
[29] = tested on: Cryptococcus gattii species complex; experiment: Antimicrobial activity against Cryptococcus gattii serotype B isolate NIH184 assessed as concentration required for heteroresistance; assay type: functional, Cryptococcus bacillisporus; in short: as §2
[30] = tested on: Cryptococcus gattii species complex; experiment: Antimicrobial activity against Cryptococcus gattii serotype B isolate NIH412 assessed as heteroresistant isolates at 4 ug/ml; assay type: functional, Cryptococcus bacillisporus; in short: as §3
[31] = tested on: Cryptococcus gattii species complex; experiment: Antimicrobial activity against Cryptococcus gattii serotype B isolate NIH190 assessed as heteroresistant isolates at 4 ug/ml; assay type: functional, Cryptococcus bacillisporus; in short: as §3
[32] = tested on: Cryptococcus gattii species complex; experiment: Antimicrobial activity against Cryptococcus gattii serotype B isolate RB14 assessed as heteroresistant isolates at 32 ug/ml; assay type: functional, Cryptococcus bacillisporus; in short: as §1
[33] = tested on: Cryptococcus gattii species complex; experiment: Antimicrobial activity against Cryptococcus gattii serotype B isolate NIH184 assessed as heteroresistant isolates at 8 ug/ml; assay type: functional, Cryptococcus bacillisporus; in short: as §3
[34] = tested on: Cryptococcus gattii species complex; experiment: Antimicrobial activity against Cryptococcus gattii serotype B isolate NIH367 assessed as heteroresistant isolates at 4 ug/ml; assay type: functional, Cryptococcus bacillisporus; in short: as §3
[35] = tested on: Cryptococcus gattii species complex; experiment: Antimicrobial activity against Cryptococcus gattii serotype C isolate NIH298 assessed as heteroresistant isolates at 2 ug/ml; assay type: functional, Cryptococcus bacillisporus; in short: as §4
[36] = tested on: Cryptococcus gattii species complex; experiment: Antimicrobial activity against Cryptococcus gattii serotype B isolate NIH754 assessed as heteroresistant isolates at 2 ug/ml; assay type: functional, Cryptococcus bacillisporus; in short: as §3
[37] = tested on: Cryptococcus gattii species complex; experiment: Antimicrobial activity against Cryptococcus gattii serotype C isolate H0058-1-1686 assessed as heteroresistant isolates at 4 ug/ml; assay type: functional, Cryptococcus bacillisporus; in short: as §1
[38] = tested on: Cryptococcus gattii species complex; experiment: Antimicrobial activity against Cryptococcus gattii serotype B isolate VPB572-058 assessed as heteroresistant isolates at 32 ug/ml; assay type: functional, Cryptococcus bacillisporus; in short: as §1
[39] = tested on: Cryptococcus bacillisporus; experiment: Antimicrobial activity against Cryptococcus gattii serotype C isolate NIH191 assessed as heteroresistant isolates at 32 ug/ml; assay type: functional; in short: as §1
[40] = tested on: Cryptococcus gattii species complex; experiment: Antimicrobial activity against Cryptococcus gattii serotype B isolate RB-4 assessed as concentration required for heteroresistance; assay type: functional, Cryptococcus bacillisporus
[41] = tested on: Cryptococcus gattii species complex; experiment: Antimicrobial activity against Cryptococcus gattii serotype B isolate B5765 assessed as heteroresistant isolates at 4 ug/ml; assay type: functional, Cryptococcus bacillisporus; in short: as §3
[42] = tested on: Cryptococcus gattii species complex; experiment: Antimicrobial activity against Cryptococcus gattii serotype B isolate NIH190 assessed as heteroresistant isolates at 2 ug/ml; assay type: functional, Cryptococcus bacillisporus; in short: as §3
[43] = tested on: Cryptococcus gattii species complex; experiment: Antimicrobial activity against Cryptococcus gattii serotype B isolate RB-17 assessed as concentration required for heteroresistance; assay type: functional, Cryptococcus bacillisporus

`OC(Cn1cncn1)(Cn1cncn1)c1ccc(F)cc1F` [FLUCONAZOLE] showed an Activity [1] of 100%, an Activity [2] of 4 µg/mL and an Activity [3] of 32 µg/mL. The Activity [4] was 100%, the Activity [5] was 100% and the Activity [6] was 100%. It also gave an Activity [7] of 32 µg/mL, an Activity [8] of 100% and an Activity [9] of 32 µg/mL. The Activity [10] was 100%, the Activity [11] was 32 µg/mL and the Activity [12] was 100%. For the same compound, the Activity [13] was 100%, the Activity [14] was 100% and the Activity [15] was 32 µg/mL. The Activity [16] was 5.7%, the Activity [17] was 100% and the Activity [18] was 100%. It also gave an Activity [19] of 100%, an Activity [20] of 100% and an Activity [21] of 16 µg/mL. The Activity [22] was 32 µg/mL, the Activity [23] was 100% and the Activity [24] was 16 µg/mL. The Activity [25] was 100%, the Activity [26] was 100% and the Activity [27] was 100%. It also gave an Activity [28] of 32 µg/mL, an Activity [29] of 16 µg/mL and an Activity [30] of 0.07%. It also gave an Activity [31] of 100%, an Activity [32] of 0.8% and an Activity [33] of 100%. The Activity [34] was 100%, the Activity [35] was 100% and the Activity [36] was 100%. The Activity [37] was 100%, the Activity [38] was 1.6% and the Activity [39] was 20%. The Activity [40] was 32 µg/mL, the Activity [41] was 100% and the Activity [42] was 100%. For the same compound, the Activity [43] was 32 µg/mL.
